Results from ChEMBL document CHEMBL1124995, “Synthesis and pharmacology of the enantiomers of cis-7-hydroxy-3-methyl-2-(dipropylamino)tetralin” (J Med Chem, 1990).

Key:
Rattus norvegicus [1] = assay: Effect of locomotor activity in reserpine pretreated rats at the dose of 25.0uM/Kg, sc ip after count of 30 minute; assay type: functional
Outline: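 Reserpine 5 mg/kg sc given 18 h before; test drug sc immediately before session; haloperidol 0.3 mg/kg sc injected 30 min before test drug. Photocell motility boxes, accumulated counts over 30 min, with gross behaviour observed through mirror; mean ± SEM, n = 3-4; Anova with Fischer's test versus saline controls. Injection volume 5 mL/kg, near-neutral pH.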

Rattus norvegicus [2] = assay: Effect of locomotor activity in reserpine pretreated rats at the dose of 50.0uM/Kg, sc ip after count of 30 minute; assay type: functional
Outline: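 Rats given reserpine 5 mg/kg sc 18 h beforehand, then test drug sc immediately before the session. Photocell motility counts accumulated over 30 min, mean ± SEM, n = 3-4. In one arm haloperidol 0.3 mg/kg sc was given 30 min before drug. ANOVA with Fisher's test against controls.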

Rattus norvegicus [3] = assay: Effect of locomotor activity in nonpretreated rats at the dose of 50.0uM/Kg, sc; assay type: functional
Outline: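 Untreated rats given test drug sc 5 min before the session. Photocell motility boxes recorded accumulated counts over 30 min, with gross behaviour observed. Activity expressed as % of saline controls, mean ± SEM. ANOVA with Fisher's test.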

Rattus norvegicus [4] = assay: In vivo effect of 5-HTP accumulation in nonpretreated rat limbic system at the dose of 50 umol/kg, sc; assay type: functional
Outline: (§1)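 Untreated rats given test drug 50 μmol/kg sc 65 min before death, and NSD 1015 (decarboxylase inhibitor) 100 mg/kg ip 30 min before death. DOPA and 5-HTP in limbic, striatal and cortical regions measured by HPLC with electrochemical detection. Values are % of saline controls, mean ± SEM, n = 4. ANOVA with Fisher's test.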

Rattus norvegicus [5] = assay: In vivo effect of DOPA accumulation in nonpretreated rat striatum at the dose of 50 umol/kg, sc ip; assay type: functional; outline: as §1
D(2) dopamine receptor [6] = biological target: T1, D(2) dopamine receptor (Bos taurus, UniProt P20288); assay: Binding affinity of [3H]NPA to striatal Dopamine receptor D2
Outline: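 Calf striatal membranes (homogenised in Tris salt buffer pH 7.4, preincubated 30 min at 35 °C, washed), 1.5–2 mg/tube. Competition with [3H]NPA (100 μL of 5 nM added to 1 mL) in 50 mM Tris-HCl, 1 mM EDTA, 4 mM MgCl2, 0.01% ascorbic acid, pH 7.2. Incubated 45 min at 25 °C. Nonspecific binding with 1 μM (+)-butaclamol. Filtration, scintillation counting; pIC50 as mean ± SEM.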

D(2) dopamine receptor [7] = biological target: T1, D(2) dopamine receptor; assay: Binding affinity of [3H]spiroperidol to striatal Dopamine receptor D2 binding sites
Outline: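 Calf striatal membranes, 1.5–2 mg/tube. Competition with [3H]spiroperidol (100 μL of 10 nM added to 1 mL) in Tris-HCl buffer with EDTA, NaCl, KCl, CaCl2, MgCl2, pH 7.2, run in triplicate. Incubated 40 min at 37 °C. Nonspecific binding with 1 μM (+)-butaclamol. GF/B filtration, scintillation counting; pIC50 as mean ± SEM.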

Rattus norvegicus [8] = assay: In vivo effect of DOPA accumulation in nonpretreated rat cortex at the dose of 50 umol/kg, sc ip; assay type: functional; outline: as §1
Rattus norvegicus [9] = assay: In vivo effect of DOPA accumulation in nonpretreated rat limbic system at the dose of 50 umol/kg, sc ip; assay type: functional; outline: as §1
Rattus norvegicus [10] = assay: In vivo effect of 5-HTP accumulation in nonpretreated rat cortex at the dose of 50 umol/kg, sc; assay type: functional; outline: as §1
Rattus norvegicus [11] = assay: In vivo effect of 5-HTP accumulation in nonpretreated rat striatum at the dose of 50 umol/kg, sc; assay type: functional; outline: as §1

T1 sequence (P20288 whole entry): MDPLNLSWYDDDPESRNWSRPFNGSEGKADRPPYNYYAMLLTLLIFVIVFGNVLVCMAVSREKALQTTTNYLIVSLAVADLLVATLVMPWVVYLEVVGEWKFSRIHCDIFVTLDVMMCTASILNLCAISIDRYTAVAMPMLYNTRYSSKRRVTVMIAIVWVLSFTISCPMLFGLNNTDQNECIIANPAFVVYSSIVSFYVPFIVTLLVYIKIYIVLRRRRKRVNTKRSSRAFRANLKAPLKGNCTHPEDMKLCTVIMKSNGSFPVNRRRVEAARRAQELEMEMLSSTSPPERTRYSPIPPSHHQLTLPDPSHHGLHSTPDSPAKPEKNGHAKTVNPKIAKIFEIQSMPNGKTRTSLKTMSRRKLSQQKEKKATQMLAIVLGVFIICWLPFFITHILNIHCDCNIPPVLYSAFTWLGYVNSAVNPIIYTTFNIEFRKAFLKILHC

**Q.** With `O=C(CCCN1CCC(O)(c2ccc(Cl)cc2)CC1)c1ccc(F)cc1` [HALOPERIDOL] as the compound, how does the Activity (Rattus norvegicus [1]) read?
**A.** Its Activity is 573 counts/30 min.

**Q.** `CCCN(CCC)[C@@H]1Cc2cc(O)ccc2C[C@H]1C` (racemic) was tested. Which Activity (Rattus norvegicus [2]) did it give?
**A.** The Activity was 331 µM/kg.

**Q.** And the Activity (Rattus norvegicus [3])?
**A.** Its Activity is 147 µM/kg.

**Q.** What about the Control (Rattus norvegicus [4]) of the same compound?
**A.** The Control was 136%.

**Q.** And the Control (Rattus norvegicus [5])?
**A.** Its Control is 247%.

**Q.** What about the IC50 (D(2) dopamine receptor [6]) of the same compound?
**A.** The IC50 was 1.02 µM.

**Q.** And the IC50 (D(2) dopamine receptor [7])?
**A.** The IC50 was 26.9 µM.

**Q.** What about the Control (Rattus norvegicus [8]) of the same compound?
**A.** The Control was 217%.

**Q.** And the Control (Rattus norvegicus [9])?
**A.** Its Control is 146%.

**Q.** And the Control (Rattus norvegicus [10])?
**A.** Its Control is 147%.

**Q.** What about the Control (Rattus norvegicus [11]) of the same compound?
**A.** The Control was 117%.
